The term inhibition denotes the relative decrease from the control value, in per cent.

Test [1] in a line: Inhibition of p70S6K ATP Loop labeling site harbouring GGYGKVFQVR in human A-375 cells at 0.05 uM by KiNativ Profiling analysis relative to control. The note with it: condition cancer.
In test [2] the target is Mitogen-activated protein kinase 10 (Homo sapiens, UniProt P53779). Kind of test: Inhibition of JNK3 Lys2 labeling site in human A-375 cells at 0.5 uM by KiNativ Profiling analysis relative to control. In kind it is cell-based.
In test [3] the target is Phosphatidylinositol 3-kinase catalytic subunit type 3 (Homo sapiens) (UniProt Q8NEB9). The experiment in a line: Inhibition of PIK3C3 ATP labeling site in human A-375 cells at 0.5 uM by KiNativ Profiling analysis relative to control. In kind it is cell-based.
Test [4] addresses T1, Serine/threonine-protein kinase Nek9 (Homo sapiens) (UniProt Q8TD19).
T1 sequence (whole entry): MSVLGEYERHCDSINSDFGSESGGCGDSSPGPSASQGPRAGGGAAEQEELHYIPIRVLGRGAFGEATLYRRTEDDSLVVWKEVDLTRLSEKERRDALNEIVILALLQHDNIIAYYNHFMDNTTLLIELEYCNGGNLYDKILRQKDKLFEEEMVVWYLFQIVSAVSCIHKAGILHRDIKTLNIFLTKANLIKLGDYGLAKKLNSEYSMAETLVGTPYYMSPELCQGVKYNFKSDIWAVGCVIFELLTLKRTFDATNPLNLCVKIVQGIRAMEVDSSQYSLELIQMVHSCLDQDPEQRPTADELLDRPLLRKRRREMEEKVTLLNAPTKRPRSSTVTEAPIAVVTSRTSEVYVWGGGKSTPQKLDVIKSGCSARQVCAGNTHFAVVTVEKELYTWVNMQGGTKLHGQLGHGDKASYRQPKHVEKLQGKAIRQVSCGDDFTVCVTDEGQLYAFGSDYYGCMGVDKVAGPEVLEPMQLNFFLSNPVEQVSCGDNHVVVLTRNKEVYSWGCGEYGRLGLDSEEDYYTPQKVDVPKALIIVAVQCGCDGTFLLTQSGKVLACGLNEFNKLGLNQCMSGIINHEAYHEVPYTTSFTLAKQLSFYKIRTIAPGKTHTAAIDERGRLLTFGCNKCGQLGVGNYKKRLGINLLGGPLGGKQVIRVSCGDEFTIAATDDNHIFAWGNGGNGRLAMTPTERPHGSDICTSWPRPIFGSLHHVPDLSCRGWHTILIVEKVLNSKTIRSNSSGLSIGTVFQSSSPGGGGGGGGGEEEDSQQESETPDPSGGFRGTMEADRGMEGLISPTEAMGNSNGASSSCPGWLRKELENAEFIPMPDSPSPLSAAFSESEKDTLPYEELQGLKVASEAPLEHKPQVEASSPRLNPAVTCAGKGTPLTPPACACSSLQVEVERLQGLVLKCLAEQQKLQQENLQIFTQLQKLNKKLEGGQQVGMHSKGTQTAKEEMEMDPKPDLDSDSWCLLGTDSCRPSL
The experiment in a line: Inhibition of NEK9 Lys1 labeling site harbouring RTEDDSLVVWKEVDLTR in human A-375 cells at 0.5 uM by KiNativ Profiling analysis relative to control. In kind it is cell-based.

Test [5] concerns the target Serine/threonine-protein kinase 25 (Homo sapiens) (UniProt O00506). The experiment in a line: Inhibition of YSK1 Lys2 labeling site in human A-375 cells at 0.5 uM by KiNativ Profiling analysis relative to control. Type of test: cell-based.
For test [6], the target named is T2, Mitogen-activated protein kinase kinase kinase 2 (Homo sapiens) (UniProt Q9Y2U5).
T2 sequence (whole entry): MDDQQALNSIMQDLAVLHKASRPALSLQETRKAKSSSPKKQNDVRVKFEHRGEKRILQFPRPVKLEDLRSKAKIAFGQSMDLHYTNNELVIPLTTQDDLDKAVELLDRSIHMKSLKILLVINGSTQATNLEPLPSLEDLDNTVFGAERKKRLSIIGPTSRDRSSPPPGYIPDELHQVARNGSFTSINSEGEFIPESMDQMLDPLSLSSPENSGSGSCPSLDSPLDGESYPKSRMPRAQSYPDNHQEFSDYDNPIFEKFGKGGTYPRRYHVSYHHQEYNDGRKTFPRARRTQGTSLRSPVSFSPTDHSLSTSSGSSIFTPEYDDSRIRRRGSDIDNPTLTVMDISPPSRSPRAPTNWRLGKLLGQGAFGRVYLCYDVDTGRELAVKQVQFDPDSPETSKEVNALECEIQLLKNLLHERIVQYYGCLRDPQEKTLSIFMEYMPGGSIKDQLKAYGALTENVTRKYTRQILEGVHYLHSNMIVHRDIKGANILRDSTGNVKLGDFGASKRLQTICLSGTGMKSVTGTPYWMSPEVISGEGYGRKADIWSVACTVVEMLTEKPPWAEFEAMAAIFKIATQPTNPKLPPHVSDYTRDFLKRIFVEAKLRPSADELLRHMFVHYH
The experiment in a line: Inhibition of MAP3K2 Lys1 labeling site harbouring ELAVKQVQFDPDSPETSKEVNALECEIQLLK in human A-375 cells at 5 uM by KiNativ Profiling analysis relative to control. In kind it is cell-based.

The target of test [7] is T3, Aurora kinase A (Homo sapiens) (UniProt O14965).
T3 sequence (whole entry): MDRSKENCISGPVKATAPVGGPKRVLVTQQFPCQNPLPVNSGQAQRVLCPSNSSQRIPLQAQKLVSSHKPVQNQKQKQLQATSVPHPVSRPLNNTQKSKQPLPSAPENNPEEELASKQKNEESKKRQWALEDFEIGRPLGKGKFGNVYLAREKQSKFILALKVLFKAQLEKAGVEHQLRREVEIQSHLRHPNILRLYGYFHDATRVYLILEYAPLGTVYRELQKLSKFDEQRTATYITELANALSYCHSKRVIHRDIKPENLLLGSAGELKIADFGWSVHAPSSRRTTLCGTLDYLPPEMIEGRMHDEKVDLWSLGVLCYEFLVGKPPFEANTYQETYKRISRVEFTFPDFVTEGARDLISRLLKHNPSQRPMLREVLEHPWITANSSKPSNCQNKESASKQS
Kind of test: Inhibition of AurA Lys2 labeling site in human A-375 cells at 5 uM by KiNativ Profiling analysis relative to control. Type of test: cell-based. In short, it runs like this: (§1)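 Live A375 melanoma cells were treated with compound at 5 or 0.5 μM, then lysed. The lysates were labeled with a lysine-reactive ATP or ADP-biotin probe. Kinase protection from probe labeling was measured by KiNativ.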

Test [8] has as its target T4, Aurora kinase C (Homo sapiens) (UniProt Q9UQB9).
T4 sequence (whole entry): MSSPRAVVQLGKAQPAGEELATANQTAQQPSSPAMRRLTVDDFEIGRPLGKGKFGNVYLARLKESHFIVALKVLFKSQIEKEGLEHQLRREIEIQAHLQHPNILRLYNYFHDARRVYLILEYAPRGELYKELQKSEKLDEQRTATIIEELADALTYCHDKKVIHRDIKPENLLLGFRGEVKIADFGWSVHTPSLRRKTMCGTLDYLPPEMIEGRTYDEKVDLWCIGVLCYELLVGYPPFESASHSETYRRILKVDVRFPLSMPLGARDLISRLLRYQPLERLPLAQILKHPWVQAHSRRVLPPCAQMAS
The experiment in a line: Inhibition of AurC ATP Loop labeling site in human A-375 cells at 0.5 uM by KiNativ Profiling analysis relative to control. In kind it is cell-based. In short, it runs like this: as §1

Chain of Mitogen-activated protein kinase 10 (P53779 whole entry): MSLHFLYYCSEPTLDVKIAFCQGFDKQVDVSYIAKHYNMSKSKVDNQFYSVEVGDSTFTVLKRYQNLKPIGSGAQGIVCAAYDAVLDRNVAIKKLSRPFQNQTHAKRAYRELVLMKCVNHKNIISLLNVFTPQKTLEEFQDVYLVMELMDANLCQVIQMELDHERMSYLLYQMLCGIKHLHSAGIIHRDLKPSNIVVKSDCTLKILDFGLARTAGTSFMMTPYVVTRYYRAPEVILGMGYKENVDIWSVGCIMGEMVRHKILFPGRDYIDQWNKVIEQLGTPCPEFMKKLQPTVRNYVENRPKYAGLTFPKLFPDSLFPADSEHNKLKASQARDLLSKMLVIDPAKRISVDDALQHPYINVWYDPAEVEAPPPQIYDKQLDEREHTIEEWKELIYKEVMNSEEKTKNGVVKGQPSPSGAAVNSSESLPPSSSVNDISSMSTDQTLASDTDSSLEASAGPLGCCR
Chain of Serine/threonine-protein kinase 25 (Homo sapiens) (O00506 whole entry, looked up): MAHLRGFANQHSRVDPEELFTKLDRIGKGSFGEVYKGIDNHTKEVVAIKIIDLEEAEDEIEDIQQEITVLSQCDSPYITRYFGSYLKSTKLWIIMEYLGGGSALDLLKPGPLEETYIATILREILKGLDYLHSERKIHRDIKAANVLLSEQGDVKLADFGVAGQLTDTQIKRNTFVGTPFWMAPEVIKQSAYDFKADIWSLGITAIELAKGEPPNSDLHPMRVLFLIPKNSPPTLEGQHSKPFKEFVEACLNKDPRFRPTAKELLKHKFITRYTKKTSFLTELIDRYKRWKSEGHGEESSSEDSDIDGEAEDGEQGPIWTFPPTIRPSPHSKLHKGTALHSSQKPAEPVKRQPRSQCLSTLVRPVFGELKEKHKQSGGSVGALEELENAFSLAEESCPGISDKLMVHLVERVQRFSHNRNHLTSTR
Chain of Phosphatidylinositol 3-kinase catalytic subunit type 3 (Homo sapiens) (Q8NEB9 whole entry): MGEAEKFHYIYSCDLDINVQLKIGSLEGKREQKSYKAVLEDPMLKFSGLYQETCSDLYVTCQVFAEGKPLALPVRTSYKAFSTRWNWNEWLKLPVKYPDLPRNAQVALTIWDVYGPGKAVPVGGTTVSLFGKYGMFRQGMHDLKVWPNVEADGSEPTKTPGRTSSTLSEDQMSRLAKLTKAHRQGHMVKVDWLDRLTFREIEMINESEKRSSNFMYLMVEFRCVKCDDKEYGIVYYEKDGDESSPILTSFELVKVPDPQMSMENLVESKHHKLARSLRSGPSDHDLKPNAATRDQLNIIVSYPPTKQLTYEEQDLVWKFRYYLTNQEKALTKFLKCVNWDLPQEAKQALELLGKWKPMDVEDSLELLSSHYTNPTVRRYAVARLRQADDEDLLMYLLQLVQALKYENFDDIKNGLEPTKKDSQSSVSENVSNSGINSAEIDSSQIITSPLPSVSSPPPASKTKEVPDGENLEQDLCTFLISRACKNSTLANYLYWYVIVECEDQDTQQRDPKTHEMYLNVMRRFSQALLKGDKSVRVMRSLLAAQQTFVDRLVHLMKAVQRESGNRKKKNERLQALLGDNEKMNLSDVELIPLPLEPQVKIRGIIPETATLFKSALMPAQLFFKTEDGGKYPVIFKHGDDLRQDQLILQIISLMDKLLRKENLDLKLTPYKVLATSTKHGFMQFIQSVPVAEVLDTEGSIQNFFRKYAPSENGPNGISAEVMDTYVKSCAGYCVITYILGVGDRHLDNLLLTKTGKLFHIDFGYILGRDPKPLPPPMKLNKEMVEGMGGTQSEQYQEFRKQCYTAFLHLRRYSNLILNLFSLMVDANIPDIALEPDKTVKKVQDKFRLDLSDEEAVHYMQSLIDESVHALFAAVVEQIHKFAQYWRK

As to `CCN1CCN(Cc2ccc(NC(=O)c3ccc(C)c(/C=C/c4cnc5[nH]ccc5c4OC)c3)cc2C(F)(F)F)CC1`, in test [1], the inhibition at 0.05 µM was -14.4%. For the same molecule, the inhibition was 40.6% in test [2]; 51.6% in test [3]; 7% in test [4]; 9.8% in test [5]; 60.6% in test [6]; 19.3% in test [7]. In test [8], the inhibition came to 30.2%.

Regarding `CCN1CCN(Cc2ccc(NC(=O)c3ccc(C)c(Oc4ccnc5[nH]ccc45)c3)cc2C(F)(F)F)CC1`, the inhibition at 0.05 µM in test [1] was 18.9%. Moreover, the inhibition in test [2] was 73.7%; in test [3], 36.8%; in test [4], 13.9%; in test [5], 12.5%; in test [6], 44.4%; in test [7], -0.8%. The inhibition in test [8] turned out to be 31.2%.

The values are drawn from ChEMBL document CHEMBL5696442, “Discovery of type II inhibitors of TGFβ-activated kinase 1 (TAK1) and mitogen-activated protein kinase kinase kinase kinase 2 (MAP4K2)” (J Med Chem, 2015).
